Results pooled from the literature.
Compare with care: the assays were run in different laboratories.
Organism: Pseudomonas aeruginosa
Effect on: microbial growth

SMILES	test	test system	setting	MIC
C[C@H]1COc2c(N3CCN(C)CC3)c(F)cc3c(=O)c(C(=O)O)cn1c23		ATCC27853	drug-resistant strain	1 µg/mL
CCCCCCC#Cc1cncc(-c2nnc(SCc3ccc(Cl)cc3)n2CCCN)c1	broth dilution	DSM1128		> 64 µg/mL
CC[C@H]1OC(=O)[C@H](C)[C@@H](O[C@H]2C[C@@](C)(OC)[C@@H](O)[C@H](C)O2)[C@H](C)[C@@H](O[C@@H]2O[C@H](C)C[C@H](N(C)C)[C@H]2O)[C@](C)(O)C[C@@H](C)CN(C)[C@H](C)[C@@H](O)[C@]1(C)O	broth dilution	ATCC27853		32 µg/mL
Cc1ccc2[nH]nc(-c3nnc(Nc4ccc(Cl)cc4)s3)c2c1		ATCC27853		119 µg/mL
OB1OCc2cc(F)ccc21	broth dilution			128 µg/mL
COc1ccc2ccc(O)c(/C=N/[C@H]3CCCC[C@H]3/N=C/c3c(O)cccc3F)c2c1	broth dilution			> 40 µM
Cc1cc(Nc2nnc(-c3n[nH]c4ccc(C)cc34)s2)cc([N+](=O)[O-])c1		ATCC27853		187 µg/mL
CO/N=C(\C(=O)N[C@@H]1C(=O)N2C(C(=O)O)=CCS[C@H]12)c1csc(N)n1	broth dilution	ATCC27853		16 µg/mL
COc1ccc2ccc(O)c(/C=N/[C@H]3CCCC[C@H]3/N=C/c3ccc(OCCN4CCCCC4)cc3O)c2c1	broth dilution		clinical isolate	> 40 µM
CCCCCCC#Cc1cncc(-c2nnc(SCc3ccc([N+](=O)[O-])cc3)n2CCCN)c1	broth dilution	DSM1128		> 64 µg/mL
Cc1ccc2[nH]nc(-c3nnc(Nc4ccc(Cl)c(Cl)c4)s3)c2c1		ATCC27853		121 µg/mL
CC1(C)S[C@@H]2[C@H](NC(=O)[C@H](N)c3ccccc3)C(=O)N2[C@H]1C(=O)O	broth dilution	ATCC27853		64 µg/mL
[H]/N=C(\N/C(=N/[H])NCCCCCCNC(=N)NC(=N)Nc1ccc(Cl)cc1)Nc1ccc(Cl)cc1		PAO1		8 µM
[H]/N=C(/N)N[C@H]1[C@H](O)[C@@H](O)[C@H](O[C@@H]2O[C@@H](C)[C@](O)(C=O)[C@H]2O[C@@H]2O[C@@H](CO)[C@H](O)[C@@H](O)[C@@H]2NC)[C@@H](N/C(N)=N\[H])[C@@H]1O	broth dilution	ATCC27 ATCC27853		20 µg/mL
Cc1ccc2[nH]nc(-c3nnc(Nc4ccc(C)c(C)c4)s3)c2c1		ATCC27853		108 µg/mL
C[C@@H](O)[C@H]1C(=O)N2C(C(=O)O)=C(SCCN=CN)C[C@H]12	broth dilution	ATCC27853		4 µg/mL
CCCCCCCCN=c1ccn(CCCCCCCCCCn2ccc(=NCCCCCCCC)cc2)cc1		PAO1		2 µM
CCCCCCC#Cc1cncc(-c2nnc(SCc3cc([N+](=O)[O-])cc([N+](=O)[O-])c3)n2CCCN)c1	broth dilution	DSM1128		> 64 µg/mL
Cc1cc(O)cc(Nc2nnc(-c3n[nH]c4ccc(C)cc34)s2)c1		ATCC27853		147 µg/mL
COc1ccc2ccc(O)c(/C=N/[C@H]3CCCC[C@H]3/N=C/c3ccc(-c4ccccc4)cc3O)c2c1	broth dilution			> 40 µM
CN(C)[C@@H]1C(O)=C(C(N)=O)C(=O)[C@@]2(O)C(O)=C3C(=O)c4c(O)cccc4[C@@](C)(O)[C@H]3C[C@@H]12	broth dilution	ATCC27853		16 µg/mL
Cc1ccc2[nH]nc(-c3nnc(Nc4ccc([N+](=O)[O-])cc4)s3)c2c1		ATCC27853		105 µg/mL
